Cytotoxicity data for 97 compounds are collected here from ChEMBL document CHEMBL4513216, “Probing the Open Global Health Chemical Diversity Library for Multistage-Active Starting Points for Next-Generation Antimalarials” (ACS Infect Dis, 2020).

Structures are written as SMILES.

This series is described as follows: Toxicity liver stage against HepG2, at 10uM. The arrangement: test concentration 10 uM, cell line HepG2-A16-CD81EGFP. The conditions noted are these: human, HepG2-A16-CD81EGFP cells; read-out: INHIBITION
The series is classed as cell-based. The method in brief:
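Uninfected HepG2-A16-CD81EGFP cells, 3 × 10^3 per well, 1536-well, plated on prespotted compound at 10 μM final, parasite-free screening media added to match infected plates; puromycin 10 μM positive, DMSO 0.5% negative; run in parallel with 48 h PbLuc assay at 37 °C, 5% CO2; viability by CellTiter-Glo luminescence, normalized to controls.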
With `O=C1c2c(O)cc(O)cc2O[C@@H](c2ccc(O)cc2)[C@@H]1O`, the cytotoxicity at 10 µM is -0.639%.
With `CCOC(=O)CCn1cnc2onc(-c3ccc(OC)cc3)c2c1=O`, the cytotoxicity at 10 µM was 18.8%.
As for `CNCc1cc(C)n(-c2ccccc2OC)c1C`, the cytotoxicity at 10 µM was -45%.
To `Cc1nsc(C(=O)NCCc2ccc(S(N)(=O)=O)cc2)n1` belongs 7.11%; to `O=C(Cc1cccs1)Nc1cnn(C2CCOCC2)c1`, -0.779%; to `CC(C)CN1C(=O)CO[C@@H]2CN(C(=O)NC(C)C)C[C@H]21`, -5.27%.
To `Cc1c(C)n(Cc2ccncc2)c2nc3c(c(N)c12)CCCCC3` belongs 1.26%.
With `CCC(=O)c1ccc(Br)cc1NN1c2cc(Br)ccc2C(=O)C1(C)OC` (configuration not stated), the cytotoxicity at 10 µM amounted to 78.6%.
For `Cc1ccccc1CN1CCCC1c1cccc(Nc2nccs2)n1` (configuration not stated), the cytotoxicity at 10 µM was 13.3%.
As to `Cc1cc(C2CCCCN2C(=O)c2ccsc2)nc2nccn12` (configuration not stated), the cytotoxicity at 10 µM is -11.8%.
`Cc1nccn1-c1nccnc1C1CCN(Cc2ccc(F)cc2)CC1`: the cytotoxicity at 10 µM is -5.43%.
With `Cc1cc(-c2cnc(NCc3cccnc3)nc2C(C)C)on1`, the cytotoxicity at 10 µM amounted to 19.2%.
To `NCCn1nc(C2CCN(Cc3ccc(Cl)c(Cl)c3)C2)c2nccnc21` (configuration not stated) belongs 27.7%.
To `COc1c(CNCCc2c[nH]c3cc(F)ccc23)c(C)nn1C` belongs -7.53%; to `CCc1ccc(C(=O)N2CCC(N(C)C(=O)OC(C)(C)C)C2)o1` (configuration not stated), -48%; to `CN1CCC(N(Cc2ccco2)S(=O)(=O)c2cc(Br)ccc2Br)CC1`, -17.7%.
For `Cc1ccc(OCC(=O)NS(=O)(=O)Cc2ccccc2)cc1`, the cytotoxicity at 10 µM came out at 2.07%.
Take `CCNC(=O)CN(CC)C(=O)c1cccc(Nc2cnn(C)c2)c1`: the cytotoxicity at 10 µM was found to be 7.68%.
Regarding `COc1ccncc1NCc1ccsc1`, the cytotoxicity at 10 µM worked out at 19%.
As for `Cc1nc(COC(=O)c2cccc3c2OCCO3)no1`, the cytotoxicity at 10 µM came out at 5.55%.
Next, `Cc1cccc(CN(Cc2ccccn2)Cc2ncc(C(C)(C)C)o2)c1`: 3.49%; `CCc1ccc(CCC(=O)N2CCC(=O)Nc3cccnc32)cc1`: -46.7%; `CC(C)c1ccc(/C=C/CC(=O)NC2CCS(=O)(=O)CC2)cc1`: 5.5%.
Regarding `CN1CCOC(CNCCOc2ccc(C#N)cc2)C1` (configuration not stated), the cytotoxicity at 10 µM stood at 9.34%.
To `Cc1ccccc1CC(C)(C)NC(=O)CCOc1cccc(C(N)=O)c1` belongs -4.07%; to `CCS(=O)(=O)Cc1nc(-c2cnn3c(C)cc(C)nc23)no1`, -4.79%; to `NC(=O)C1CN(c2ccc(Br)cn2)CCO1` (configuration not stated), 0.105%.
Next, `O=C(NCCN1CCOCC1)C(OC1CCCC1)c1ccccc1` (configuration not stated): -2.99%; `CCOC(=O)C1CCN(C(=O)CN2CCCC2c2ccccc2C)CC1` (configuration not stated): 7.97%.
Consider `CN(C(=O)CCC(F)(F)F)c1cccc2ncccc12`, for which the cytotoxicity at 10 µM was 1.9%.
Consider `CC(NC(=O)CSCC(N)=O)c1ccccc1Oc1ccccc1` (configuration not stated), for which the cytotoxicity at 10 µM came out at 4.84%.
For `Cc1nc(N2CCC3(CCOC3)C2)c2cc[nH]c2n1` (configuration not stated), the cytotoxicity at 10 µM was -2.95%.
In the case of `Cc1ccc(C(CNCc2ccc(C#N)cc2)N2CCOCC2)s1` (configuration not stated), the cytotoxicity at 10 µM is 15.3%.
For the compound `COCc1nc2cc(NCc3scnc3C)ccc2o1`, the cytotoxicity at 10 µM was determined as 18.6%.
As for `Cc1cc(C(=O)Nc2ccc3oc(=O)n(CCN(C)C)c3c2)c(C)o1`, the cytotoxicity at 10 µM is -2.22%.
Next, `Cc1nn(C)c(C)c1C1CCCN1c1ncnc2sccc12` (configuration not stated): 44.1%; `CC(C)CC(=O)NCc1cccc(OCCN(C)C2CCOCC2)c1`: 11.5%; `NC(=O)C1CCN(Cc2cc3c(cc2Br)OCCO3)C1` (configuration not stated): 0.641%.
To `CCc1nc(C2CCCN2Cc2nc(C(C)(C)C)no2)no1` (configuration not stated) belongs 12.9%; to `Cc1c(C(C)NC(=O)N2CCN(C3CCCC3)CC2)cnn1C` (configuration not stated), 3.02%; to `N#CCSCCCN1CCN(C(=O)c2ccccc2F)CC1`, -147%.
As for `Cc1noc(-c2ccnc(N3CCC(CN4CCOCC4)CC3)c2)n1`, the cytotoxicity at 10 µM was -2.11%.
As for `Cc1ccc(OCC(O)COC2CCOCC2)c(Cl)c1` (configuration not stated), the cytotoxicity at 10 µM is -5.27%.
On to `CCN(CC)S(=O)(=O)N(C)Cc1ccncc1`, for which the cytotoxicity at 10 µM is 0.52%.
To `Cc1ncsc1CNC(=O)NCC1(c2ccc3c(c2)OCO3)CC1` belongs 14.3%; to `CC(=O)N1CCCC(C(=O)N2CCN(Cc3cc(C)on3)CC2)C1` (configuration not stated), -52.2%; to `Cc1ccc2cc(C(=O)N3CCN(C(=O)N(C)C)CC3)ccc2n1`, -52.1%.
With `O=C(CN1CCCCC1Cn1cncn1)NC1CCN(C2CC2)CC1` (configuration not stated), the cytotoxicity at 10 µM was -19.3%.
Next, `Cc1ccc(C(=O)NC2CCN(Cc3noc(CC(C)C)n3)CC2)s1`: -15.2%; `Cc1cccc(C(=O)N2CCC3(CC2)CC(c2cnn(C)c2)CO3)c1` (configuration not stated): -78.7%.
As to `CNC(=O)N1CCc2nc(C(=O)NCc3cccc(OC)c3)sc2CC1`, the cytotoxicity at 10 µM is -84.2%.
To `COc1cc(N2C[C@@H]3COC[C@]3(COc3ccc(C#N)cn3)C2)ncn1` belongs 32.2%; to `Cc1cccn2c(CC(=O)N3CCC(CCn4cccn4)CC3)cnc12`, -53.1%; to `CC(C)c1nnsc1CN1CCc2[nH]nc(-c3ccc(F)c(F)c3)c2C1`, 25.9%.
In the case of `O=S(=O)(NCc1ccccc1)N1CCCN(c2ccncc2)CC1`, the cytotoxicity at 10 µM is -11%.
Take `Cc1cnc(N2CCCC(c3ccccc3)C2)nc1-c1ccnn1C` (configuration not stated): the cytotoxicity at 10 µM is -1.18%.
Next, `COC(=O)c1cc(CN2CCN(c3ncccc3C)CC2)ccc1O`: -0.503%; `CN(Cc1ccc(-n2cccn2)cc1)C[C@@H]1CCCN2CCCC[C@H]12`: 0.537%.
Turning to `CCc1ccc(C(=O)N2CCC3(CCC(=O)N(CCN(C)C)C3)CC2)[nH]1`, the cytotoxicity at 10 µM was found to be 5.96%.
On to `Cc1ccc2nc(CN(C)Cc3n[nH]c4c3CCCCC4)[nH]c2c1C`, for which the cytotoxicity at 10 µM worked out at 17.1%.
`COc1ccc2c(c1)OCC(CNc1cc(N)nc(SC)n1)C2` (configuration not stated): the cytotoxicity at 10 µM was 34.4%.
With `COc1cccc(OC2CN(C(=O)CCn3cnc4ccccc43)C2)c1`, the cytotoxicity at 10 µM was determined as 3.67%.
Regarding `Cc1nc(CC(=O)NCc2csc(N3CCCC3)n2)cs1`, the cytotoxicity at 10 µM was -5.26%.
For `COc1ccnc(CN(C)C(=O)CSc2nnc(N)s2)c1`, the cytotoxicity at 10 µM amounted to 3.94%.
On to `COc1ccc(C(=O)C2CCCN(CCc3ccccc3)C2)c(OC)c1` (configuration not stated), for which the cytotoxicity at 10 µM worked out at 7.8%.
For the compound `Cc1nn(CCO)cc1CN1CCCC1c1nc2c(C)cccc2[nH]1` (configuration not stated), the cytotoxicity at 10 µM is 3.83%.
To `c1ccc(C(Cn2cnnc2)N2CCOCC2)nc1` (configuration not stated) belongs 0.997%; to `COc1ccc(Cl)cc1-n1nc(C2CCCC2)nc1Cn1cnnn1`, -15.5%.
Regarding `CSc1cccc(CN(C)C(=O)Nc2nc(C)n(C)n2)c1`, the cytotoxicity at 10 µM worked out at 2.78%.
For `CCN1CCC(CC(=O)NCc2nc(C)cc(C)n2)CC1`, the cytotoxicity at 10 µM was -8.75%.
Next, `CN1CCN(Cc2n[nH]c(=O)n2CC2CCCCC2)CC1`: -47.9%.
With `c1ccc(C2CN(C3CC3)CC3(CCN(Cc4cscn4)CC3)C2)cc1` (configuration not stated), the cytotoxicity at 10 µM was found to be 5.58%.
Next, `CNc1ccc(C(=O)N(C)Cc2ccc3ccccc3n2)cn1`: 1.5%.
In the case of `C[C@@H]1CN(CC(C)(C)N2CCCCC2)CC[C@@]1(O)C1CC1`, the cytotoxicity at 10 µM was -4.6%.
To `COc1ccccc1N1CC(NC(=O)c2cc(C(C)C)nn2C)CC1=O` (configuration not stated) belongs 52.4%; to `Cc1ccccc1-n1cc(C2=CCN(CCn3cc[nH]c3=O)CC2)cn1`, 16.5%.
To `CN(c1ccc(C(=O)NCCCN2CCCCC2)c(Cl)c1)S(C)(=O)=O` belongs -0.313%; to `COc1cccc(CC(=O)N2CCC3(CC2)OCCCC3O)c1OC` (configuration not stated), -5.7%.
For `O=C1CC(c2ccc(F)cc2)c2cnn(C3CCCC3)c2N1` (configuration not stated), the cytotoxicity at 10 µM was 3.82%.
Next, `CSCCC1c2nc[nH]c2CCN1Cc1cc(Cl)ccc1O` (configuration not stated): 23.3%; `CCn1ccnc1CN1CCC(CCC(=O)Nc2ccccc2Cl)CC1`: -26.5%; `COc1ccc(CCN2CCCC(CN(C)Cc3ccc(C)o3)C2)cc1` (configuration not stated): -14.5%.
On to `Cc1cnn(CC2CN(Cc3cccc(OC(C)C)c3)CCO2)c1` (configuration not stated), for which the cytotoxicity at 10 µM was -4.83%.
For `CN(C)c1cc(CNC(=O)Nc2ccc(N3CCCC3)nc2)ccn1`, the cytotoxicity at 10 µM was -0.338%.
For `Cc1ccc(C(=O)N2CCC(Oc3ccc(C)c(C)c3)CC2)c(=O)[nH]1`, the cytotoxicity at 10 µM was found to be 12.9%.
`Cc1csc(N2CCCN(C(=O)Cc3ccc(C)s3)CC2)n1`: the cytotoxicity at 10 µM was -12%.
With `CC(C(=O)Nc1cccc(N2CCCCC2)c1)n1cncn1` (configuration not stated), the cytotoxicity at 10 µM was -7.3%.
Take `CN(C)c1cc(CNC(=O)c2cn(-c3ccc(F)cc3)nn2)ccn1`: the cytotoxicity at 10 µM was 11.5%.
For `CC(C)(C)C(O)CN1CCN(C(=O)c2cccc3[nH]ncc23)CC1` (configuration not stated), the cytotoxicity at 10 µM came to 5.93%.
`CC1N(C)C(=O)COC12CCN(Cc1nccs1)CC2` (configuration not stated): the cytotoxicity at 10 µM was -124%.
For the compound `Cc1cc(CN2C[C@@H]3COC[C@]3(CNC(=O)N3CCCC3)C2)no1`, the cytotoxicity at 10 µM is -77.5%.
As for `c1ccc2c(c1)C(NC1CCCC1)CC21CCNCC1` (configuration not stated), the cytotoxicity at 10 µM is -120%.
In the case of `CC(C)NC(=O)N1CCN(CC2CC2)CC2(CNC(=O)C2)C1` (configuration not stated), the cytotoxicity at 10 µM was found to be 2.52%.
To `COCCN1CCc2cc(C(=O)NC(C)C)c(NCC3CC3)nc2CC1` belongs 3.22%; to `Cc1cccc(CN2C(=O)CC[C@@H]3[C@H]2CCN3Cc2ccc(F)cc2)n1`, -72.1%.
Take `O=C(N1CCCC1)N1CCC2(CCCN(CCOc3ccccc3)C2)C1` (configuration not stated): the cytotoxicity at 10 µM was found to be 11.3%.
With `CN(Cc1cccnc1)C1CC2(CCN(Cc3cccnc3)CC2)C1`, the cytotoxicity at 10 µM was -87.2%.
